The subject of one series is mouse liver lysates. Kind of series: Substrate hydrolysis in mouse liver homogenate with or without Palmostatin B. The note with it: lysate 20 μg; for substrate processing by mouse liver lysates: substrate 5 μM. Type of series: biochemical. The procedure, abridged: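 Liver from 14-week-old virgin female C57BL/6 mice, washed twice in cold PBS, minced, sonicated in cold PBS, clarified, protein quantified by BCA. Homogenate (20 μg) preincubated with DMSO or Palmostatin B (10 μM) for 30 min on ice, then fluorogenic thioester substrate or colorimetric esterase substrate 4-NPO added (5 μM). Hydrolysis plotted.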

Another series has as its system PC3 cell lysate. The series can be described thus: QStE hydrolysis in PC3 cell lysate with inhibitors. In kind it is biochemical, human. Conditions: lysate 20 μg, inhibitor 10 μM, 30 min on ice, QStE 5 μM; three replicates.
The next series concerns T. gondii lysates. The series can be described thus: In situ depalmitoylase activity in T. gondii lysates. In kind it is biochemical, Toxoplasma gondii. Conditions: ASC20KRNT 2.5 μM, Ku80 T. gondii lysate 5 μg, inhibitor 10 μM.
A further series concerns the target TgPPT1 (Toxoplasma gondii, UniProt S4UG63). Kind of series: Steady-state kinetics of fluorogenic substrate hydrolysis by recombinant TgPPT1. Type of series: biochemical. The note with it: QStE 10 μM, TgPPT1 100 nM.
For another series, the target named is HsAPT1 (Homo sapiens, UniProt O75608). The series can be described thus: Steady-state kinetics of fluorogenic substrate hydrolysis by recombinant HsAPT1. Type of series: biochemical. Conditions: QStE 10 μM, HsAPT1 50 nM.
Sequence of HsAPT1 (O75608 whole entry): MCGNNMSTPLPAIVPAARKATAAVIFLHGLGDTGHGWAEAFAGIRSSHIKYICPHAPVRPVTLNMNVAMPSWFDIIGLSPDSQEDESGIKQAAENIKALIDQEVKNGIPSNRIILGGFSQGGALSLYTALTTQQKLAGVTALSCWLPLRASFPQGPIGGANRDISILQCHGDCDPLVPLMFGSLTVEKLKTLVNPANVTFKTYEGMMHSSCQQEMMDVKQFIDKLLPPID
Series [1] has as its system HsAPT1, HsAPT2 and TgPPT1. Kind of series: Steady-state kinetics, statement made for all three depalmitoylases together. In kind it is biochemical. The note with it: all three enzymes.
In a further series the target is phospholipase A2 (PLA2) (Sus scrofa, UniProt P00592). The series can be described thus: QStE hydrolysis by recombinant PLA2. The note with it: QStE 10 μM, PLA2 500 nM. Type of series: biochemical.
Sequence of phospholipase A2 (PLA2) (P00592 23-146): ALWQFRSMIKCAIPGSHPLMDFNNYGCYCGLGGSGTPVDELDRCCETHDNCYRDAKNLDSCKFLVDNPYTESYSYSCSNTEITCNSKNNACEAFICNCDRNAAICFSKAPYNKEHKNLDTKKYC
In series [2] the target is T1, monoacylglycerol lipase (MGLL) (Homo sapiens, UniProt Q99685).
T1 sequence (Q99685 1-303): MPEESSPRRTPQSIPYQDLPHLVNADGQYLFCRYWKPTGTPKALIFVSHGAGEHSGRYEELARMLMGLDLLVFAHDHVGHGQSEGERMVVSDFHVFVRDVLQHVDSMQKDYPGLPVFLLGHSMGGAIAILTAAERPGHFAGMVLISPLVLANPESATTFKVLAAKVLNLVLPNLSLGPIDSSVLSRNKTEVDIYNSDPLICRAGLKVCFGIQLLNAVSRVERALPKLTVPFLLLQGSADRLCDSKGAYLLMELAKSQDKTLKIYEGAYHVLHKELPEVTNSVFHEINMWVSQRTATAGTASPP
Kind of series: QStE hydrolysis by recombinant MGLL. In kind it is biochemical. The note with it: QStE 10 μM, MGLL 500 nM.

Series [3] is described as follows: Solubility of the quenched substrates in buffer. Type of series: physicochemical. Conditions: method not described.

For `CCCCCCCC(=O)Oc1ccc([N+](=O)[O-])cc1` [4-NPO, 4-nitrophenyl octanoate], the “substrate processing by mouse liver lysates” value in the series on mouse liver lysates is given as “more effectively processed”.
For the molecule `CCCCCCCCCCCCCCCCS(=O)(=O)F` [HDSF, hexadecylsulfonyl fluoride], in the series with PC3 cell lysate, the “effect of inhibitor on QStE processing in PC3 cell lysate” value is listed as “only minor reductions”.
Still for that read-out and setting: the same measure for `O=C(CN1CCN(C(=O)c2ccco2)CC1)Nc1cc(C(F)(F)F)ccc1Cl` [ML348]: “only minor reductions”; for `COc1ccc(N2CCN(C(=O)c3cc4c(s3)-c3ccccc3S(=O)(=O)C4)CC2)cc1` [ML349]: “only minor reductions”.
In the case of `O=S(=O)(F)Cc1ccccc1` [PMSF, phenylmethylsulfonyl fluoride], the “effect of inhibitor on QStE processing in PC3 cell lysate” value in the series on PC3 cell lysate is recorded as “did not reduce”.
With `CCCCCCCCCC[C@@H]1C(=O)O[C@H]1CCc1ccc(OC)c(OC)c1` [PalmB, Palmostatin B], in the series on mouse liver lysates (inhibitor 10 μM, 30 min on ice, 4-NPO 5 μM), the “effect of inhibitor on 4-NPO processing in mouse liver lysates” value is “only slightly reduced”. For the same molecule, in the series with mouse liver lysates (inhibitor 10 μM, 30 min on ice, QStE 5 μM), the “effect of inhibitor on QStE processing in mouse liver lysates” value is recorded as “completely blocked”. In addition, the “effect of inhibitor on QStE processing in PC3 cell lysate” value with PC3 cell lysate was “completely block”. Also, the “effect of inhibitor on activity in T. gondii lysate” value in the series with T. gondii lysates is listed as “completely abolished”.
In the case of `CN(C)c1ccc(/N=N/c2ccc(C(=O)NCCCn3cc(CCCCCCCCCCCCCCCC(=O)SC[C@H](NC(=O)c4cc5ccc(O)cc5oc4=O)C(=O)N4CCOCC4)nn3)cc2)cc1` [QStE, (R)-S-(2-(7-hydroxy-2-oxo-2H-chromene-3-carboxamido)-3-morpholino-3-oxopropyl) (E)-16-(1-(3-(4-((4-(dimethylamino)phenyl)diazenyl)benzamido)propyl)-1H-1,2,3-triazol-4-yl)hexadecanethioate], the “QStE hydrolysis by TgPPT1, specificity panel” value at TgPPT1 is reported as “readily hydrolyzed”. Besides, the “QStE hydrolysis by APT1, specificity panel” value at HsAPT1 is listed as “readily hydrolyzed”. Moreover, the “catalytic efficiency for QStE compared to QSE, times greater” value in [1] was 10-30 times. Moreover, on phospholipase A2 (PLA2), the “QStE hydrolysis by PLA2” value is reported as “not hydrolyzed”. Moreover, in [2], the “QStE hydrolysis by MGLL” value is reported as “not hydrolyzed”. Moreover, the “substrate processing by mouse liver lysates” value with mouse liver lysates is on record as “robust processing”. Besides, in series [3] (aqueous buffer), the “soluble in aqueous buffer at concentrations up to” value is reported as “up to 100 μM”. In addition, in [3] (buffer with CHAPS, 10 mM), the “soluble in detergent supplemented buffer at concentrations up to” value is “up to 500 μM”.

The values are drawn from publication PMC6338520 (Cell chemical biology, 2018).
